The test system of data set [1] is Rattus norvegicus. Put plainly: Compound was tested for anticonvulsant activity after Oral Administration into Rats by using MES screen test after 1h,dose 50 mg/kg; number of rats out of four which were protected. The format is functional. The procedure, abridged: (§1)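 Rats received the compound orally. […] Rats were tested in the MES screen at 0.25, 0.5, 1, 2 and 4 h. Each value is the number of rats protected out of 4. The test followed NINDS procedures.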

In data set [2] the test system is Mus musculus. Nature of the data set: Anticonvulsant activity after intraperitoneal injection into mice by using scPTZ screen after 0.5 hr. The format is functional.
In data set [3] the test system is Mus musculus. Put plainly: Anticonvulsant activity after intraperitoneal injection into mice measured in a maximal electroshock scree (MES) screen. In kind it is functional. (In general: The maximal electroshock test induces tonic seizures with an electrical stimulus.)
For data set [4], the system named is Rattus norvegicus. Put plainly: Compound was tested for anticonvulsant activity after Oral Administration into Rats by using MES screen test after 2h,dose 50 mg/kg; number of rats out of four which were protected. The format is functional. A digest of the protocol: as §1
Data set [5] deals with Mus musculus. Put plainly: Compound was tested for anticonvulsant activity after intraperitoneal injection into mice by using MES screen test after 0.5 hr. The format is functional. As to conditions: ip. A digest of the protocol:
(§2)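 Mice injected intraperitoneally at 30, 100 and 300 mg/kg and examined 0.5 and 4 h afterwards. Each entry is the minimum dose giving activity (MES protection, scPTZ protection, or rotorod failure for neurotoxicity) in half or more of the mice. Activity is called absent if nothing occurs at 300 mg/kg.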

Data set [6] in a line: Compound was tested for toxicity after intraperitoneal injection into mice by using neurotoxicity screen test after 2 hr. In kind it is organism-based. As to conditions: mouse, in vivo, ip. The procedure, abridged: (§3)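 Quantitative intraperitoneal mouse testing in the MES, scPTZ or rotorod neurotoxicity screens at the peak time given for each compound (0.25–2 h). ED50 or TD50 reported in mg/kg with 95% CI and slope (SE).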

Data set [7] deals with Rattus norvegicus. Put plainly: Compound was tested for anticonvulsant activity after Oral Administration into Rats by using MES screen test after 0.5h,dose 50 mg/kg; number of rats out of four which were protected. The format is functional. The procedure, abridged:
as §1

Data set [8] concerns Rattus norvegicus. Nature of the data set: Compound was tested for anticonvulsant activity after Oral Administration into Rats by using MES screen test after 0.25h,dose 50 mg/kg; number of rats out of four which were protected. In kind it is functional. The procedure, abridged: as §1
The test system of data set [9] is Mus musculus. Put plainly: Anticonvulsant activity after intraperitoneal injection into mice by using MES screen test after 0.5 hr. In kind it is functional.
The subject of data set [10] is Mus musculus. Put plainly: Compound was tested for anticonvulsant activity after intraperitoneal injection into mice by using scPTZ screen test after 0.5 hr. As to conditions: ip. In kind it is functional. The procedure, abridged: as §2
The subject of data set [11] is Rattus norvegicus. Nature of the data set: Compound was tested for anticonvulsant activity after Oral Administration into Rats by using MES screen test after 4h,dose 50 mg/kg; number of rats out of four which were protected. In kind it is functional. A digest of the protocol:
as §1

Data set [12] has as its system Mus musculus. Put plainly: Anticonvulsant activity after intraperitoneal injection into mice by using scPTZ screen test after 4 hr. The format is functional.
Data set [13] deals with Rattus norvegicus. Put plainly: Compound was tested for anticonvulsant activity after Oral Administration into Rats by using MES screen test after 0.25h,dose 12.5 mg/kg; No activity was demonstarted. The format is functional, organism-based. Also on record: dose 12.5 mg/kg. A digest of the protocol:
as §1

Data set [14] relates to Rattus norvegicus. Put plainly: Compound was tested for anticonvulsant activity after Oral Administration into Rats by using MES screen test after 2h,dose 12.5 mg/kg; number of rats out of four which were protected. In kind it is functional. A digest of the protocol:
as §1

Data set [15] deals with Rattus norvegicus. Nature of the data set: Compound was tested for anticonvulsant activity after Oral Administration into Rats by using MES screen test after 0.5h,dose 12.5 mg/kg; No activity was demonstarted. The format is functional, organism-based. Also on record: dose 12.5 mg/kg. The procedure, abridged:
as §1

The test system of data set [16] is Mus musculus. Nature of the data set: Compound was tested for toxicity after intraperitoneal injection into mice by using toxicity screen test after 4 hr. The format is organism-based. To be noted: in vivo, ip. A digest of the protocol:
as §2

Data set [17] concerns Rattus norvegicus. Put plainly: Compound was tested for anticonvulsant activity after Oral Administration into Rats by using MES screen test after 1h,dose 12.5 mg/kg; No activity was demonstarted. In kind it is functional, organism-based. Further details: dose 12.5 mg/kg. A digest of the protocol:
as §1

Data set [18] has as its system Mus musculus. Put plainly: Toxicity after intraperitoneal injection into mice by using toxicity screen test after 0.5 hr. As to conditions: in vivo, ip. In kind it is organism-based. The procedure, abridged:
as §2

The subject of data set [19] is Rattus norvegicus. Nature of the data set: Compound was tested for anticonvulsant activity after Oral Administration into Rats by using MES screen test after 4h,dose 12.5 mg/kg; No activity was demonstarted. In kind it is functional, organism-based. Further details: dose 12.5 mg/kg. The procedure, abridged: as §1
The test system of data set [20] is Mus musculus. Nature of the data set: Compound was tested for anticonvulsant activity after intraperitoneal injection into mice by using scPTZ screen test after 1 hr. The format is functional. As to conditions: ip. A digest of the protocol:
as §3

For data set [21], the system named is Mus musculus. Put plainly: Compound was tested for anticonvulsant activity after intraperitoneal injection into mice by using MES screen test after 1 hr. In kind it is functional. To be noted: ip. A digest of the protocol:
as §3

A short description of data set [22]: Protection index = TD50/ED50 (MES). As to conditions: mouse, in vivo; read-out: PI.
Data set [23] deals with Rattus norvegicus. Put plainly: Compound was tested for anticonvulsant activity after Oral Administration into Rats by using MES screen test after 0.5h,dose 50 mg/kg; number of rats out of four which were protected. The format is functional. The procedure, abridged: as §1
The subject of data set [24] is Rattus norvegicus. Put plainly: Compound was tested for anticonvulsant activity after Oral Administration into Rats by using MES screen test after 0.25h,dose 50 mg/kg; No activity was demonstarted. In kind it is functional, organism-based. Further details: dose 50 mg/kg. The procedure, abridged: as §1
For data set [25], the system named is Rattus norvegicus. Nature of the data set: Compound was tested for anticonvulsant activity after Oral Administration into Rats by using MES screen test after 4h,dose 12.5 mg/kg; number of rats out of four which were protected. In kind it is functional. The procedure, abridged: as §1
In data set [26] the test system is Rattus norvegicus. Put plainly: Anticonvulsant activity after oral administration into rats. The format is functional. Further details: concentration or dose not given beside the values.
Data set [27] has as its system Rattus norvegicus. Nature of the data set: Compound was tested for anticonvulsant activity after Oral Administration into Rats by using MES screen test after 1h,dose 12.5 mg/kg; number of rats out of four which were protected. The format is functional. A digest of the protocol:
as §1

The nature of data set [28]: Compound was tested for toxicity after intraperitoneal injection into mice by using neurotoxicity screen test after 1 hr. The format is organism-based. To be noted: mouse, in vivo, ip. A digest of the protocol: as §3
In data set [29] the test system is Rattus norvegicus. Nature of the data set: Compound was tested for anticonvulsant activity after Oral Administration into Rats by using MES screen test after 0.25h,dose 12.5 mg/kg; number of rats out of four which were protected. In kind it is functional. The procedure, abridged: as §1
The subject of data set [30] is Rattus norvegicus. Nature of the data set: Compound was tested for anticonvulsant activity after Oral Administration into Rats by using MES screen test after 2h,dose 12.5 mg/kg; No activity was demonstarted. The format is functional, organism-based. Also on record: dose 12.5 mg/kg. The procedure, abridged:
as §1

SMILES strings stand for the structures.

Usually ED50 stands for the dose at which the effect has come halfway, by size or by number of responders. By TD50 is commonly meant the 50% point of the dose-response relation for the toxic effect studied. In the case of `NC(=O)N/N=C/c1ccc(Oc2ccccc2F)cc1`, the Activity in data set [1] is listed as 4; in data set [4] it was 4; in [7] it was 4; in data set [8] it was 2; in [11], 4. Also, the Dose in [2] turned out to be 300 mg/kg; in [3], 300 mg/kg; in data set [9] it was 100 mg/kg. The results for the ED50 in data set [5] and in data set [10] were 20.7 mg/kg and more than 220 mg/kg, respectively. Also, the TD50 at 2 h in [6] was 170 mg/kg.

`N=C(N)N/N=C/c1ccc(Sc2ccc(F)cc2)cc1`: the Dose in data set [12] amounted to 30 mg/kg; in data set [2], 30 mg/kg; in data set [16] it was 100 mg/kg; in data set [18], 100 mg/kg; in data set [9] it was 300 mg/kg. Moreover, the Activity result was “No activity” in [13]; 1 in data set [14]; “No activity” in data set [15]; “No activity” in data set [17]; “No activity” in data set [19].

`NC(=O)N/N=C/c1ccc(Sc2ccc(Cl)cc2)cc1`: the Activity is reported as 4 in data set [1]; 4 in [4]; 1 in data set [8]; 4 in [11]; 4 in [23]. Further, the Dose in data set [2] stood at 300 mg/kg; in [3], 30 mg/kg; in data set [16] it was 100 mg/kg; in data set [9] it was 100 mg/kg. Further, the figures for the ED50 in data set [20] and in data set [21] were more than 120 mg/kg and 16.2 mg/kg, respectively. This compound also registered a TD50 at 2 h in [6] of 53.2 mg/kg. The selectivity ratio in data set [22] is 3.28.

`NC(=O)N/N=C/c1ccc(Oc2ccc(Cl)c(Cl)c2)cc1`: the Activity in [1] is 4; in data set [24], “No activity”; in data set [4], 4; in data set [11] it was 4; in [23], 2. Further, the values for the Dose in data set [3], in [16] and in [9] were 30 mg/kg, 300 mg/kg and 300 mg/kg, respectively.

On to `NC(=O)N/N=C\c1ccc(OS(=O)(=O)c2ccccc2)cc1`, for which the Activity amounted to 3 in data set [25]; 4 in data set [14]; 2 in data set [26]; 2 in data set [27]; 1 in data set [29]. The Dose in [2] was found to be 30 mg/kg; in data set [3] it was 30 mg/kg; in data set [16] it was 300 mg/kg; in data set [18] it was 300 mg/kg; in [9], 30 mg/kg. The ED50 in data set [5] was 25.3 mg/kg; in [10], more than 100 mg/kg. Moreover, the TD50 at 1 h in data set [28] was determined as 113 mg/kg. The selectivity ratio in data set [22] was found to be 4.47.

As for `CC/C(=N/NC(N)=O)c1ccccc1Oc1ccc(F)cc1`, the Activity entry in data set [13], in data set [15], in data set [30], in data set [17] and in [19] was “No activity” in each case. Moreover, the Dose in data set [16] stood at 300 mg/kg.

These data come from ChEMBL document CHEMBL1129428 (J Med Chem, 1996).
